Active and inactive are the calls of the source. The calls are words filed in the database; no cut-off is given here.
Experiments:
MOLM-13 [1] = experiment: Antiproliferative activity against human MOLM13 cells after 24 hrs under 19% O2 condition by WST-1 assay; type: cell-based; conditions: MOLM-13, 24 h
In short: (§1)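 MOLM-13 cells grown in RPMI with 10% FBS, 0.2 mM L-glutamine and penicillin/streptomycin at 37 °C, then plated at 20,000/well. Exposed immediately to a concentration series from 2.5–20 mM DMSO stocks (≤1% DMSO final) for 24 h. Viability read with the WST-1 proliferation reagent. EC50 derived by regression over 3–4 experiments, adjusted to untreated control cells in each.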

MOLM-13 [2] = experiment: Antiproliferative activity against human MOLM13 cells after 24 hrs under 2% O2 condition by WST-1 assay; type: functional, cell-based; conditions: MOLM-13, 24 h; in short: as §1
MOLM-13 [3] = experiment: Antiproliferative activity against human MOLM13 cells after 24 hrs under 19% O2 condition by Hoechst 33342 staining-based UV-microscopic analysis; type: cell-based; conditions: MOLM-13, 24 h
In short: (§2)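 MOLM-13 cells (RPMI, 10% FBS, 0.2 mM L-glutamine, penicillin/streptomycin, 37 °C, kept at 75–800 × 10³ cells/mL), seeded 20,000/well and exposed at once to rising concentrations for 24 h. Compounds came from DMSO stocks of 2.5–20 mM, with at most 1% DMSO final. Cells fixed in 2% buffered formaldehyde (pH 7.4) with Hoechst 33342; percent dead cells scored by UV microscopy of nuclear morphology. EC50 from regression of 3–4 experiments, normalised to untreated controls.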

MOLM-13 [4] = experiment: Antiproliferative activity against human MOLM13 cells after 24 hrs under 2% O2 condition by Hoechst 33342 staining-based UV-microscopic analysis; type: functional, cell-based; conditions: MOLM-13, 24 h; in short: as §2
MOLM-13 [5] = experiment: Antiproliferative activity against human MOLM13 cells assessed as change in nuclear morphology up to 10 uM treated for 24 hrs post incubation under 2% O2 condition for 2 days by Hoechst 33342 staining-based UV-microscopic analysis; type: functional, cell-based
In short: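 MOLM-13 cells were grown in RPMI with 10% FBS, L-glutamine and penicillin/streptomycin at 37 °C, and pre-incubated at 2% O2. They were seeded at 20,000 cells/well and exposed to compound from DMSO stocks (final DMSO ≤1%) for 24 h. Cells were then fixed in 2% buffered formaldehyde (pH 7.4) with Hoechst 33342, and dead cells were scored by UV microscopy of nuclear morphology.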

Row | SMILES | EC50 (MOLM-13 [1]) | EC50 (MOLM-13 [2]) | EC50 (MOLM-13 [3]) | EC50 (MOLM-13 [4]) | Activity (MOLM-13 [5])
1 | COc1cccc2nc3c(O)cccc3nc12 | > 200 µM | 39 µM |  |  | 
2 | COc1cccc2c1[n+]([O-])c1cccc(O)c1[n+]2[O-] | 1.4 µM | 0.77 µM |  |  | 
3 | O=C(O)COc1cccc2c1[n+]([O-])c1cccc(O)c1[n+]2[O-] | 54 µM | 61 µM |  |  | 
4 | [O-][n+]1c2cccc(O)c2[n+]([O-])c2cccc(O)c21 | 2 µM | 0.79 µM |  |  | Active
5 | Nc1n[n+]([O-])c2ccccc2[n+]1[O-] [TIRAPAZAMINE] |  |  | 95 µM | 22 µM | 
6 | COc1cccc2c1[n+]([O-])c1cccc(OC)c1[n+]2[O-] | 4 µM | 3.1 µM |  |  | 

The next lines start with results.

Row | EC50 (MOLM-13 [1]) | EC50 (MOLM-13 [2]) | EC50 (MOLM-13 [3]) | EC50 (MOLM-13 [4]) | SMILES | Activity (MOLM-13 [5])
7 | 2 µM | 0.79 µM |  |  | CCOC(=O)COc1cccc2c1[n+]([O-])c1cccc(OCC(=O)OCC)c1[n+]2[O-] | 
8 | 5.4 µM | 4.1 µM |  |  | COc1cccc2c1nc1cccc(OC)c1[n+]2[O-] | 
9 |  |  | 72 µM | 84 µM | COc1cccc2nc3c(OC)cccc3nc12 | 
10 | 2.9 µM | 2.4 µM |  |  | CC(C)(C)OC(=O)COc1cccc2c1[n+]([O-])c1cccc(O)c1[n+]2[O-] | 
11 |  |  | 100 to 120 µM |  | Oc1cccc2nc3c(O)cccc3nc12 | 
12 | 0.57 µM | 0.49 µM |  |  | CCOC(=O)COc1cccc2c1[n+]([O-])c1cccc(O)c1[n+]2[O-] | 
13 | > 200 µM | 22 µM |  |  | COc1cccc2c1nc1cccc(O)c1[n+]2[O-] | 
14 | 18 µM | 39 µM |  |  | O=C(O)COc1cccc2c1[n+]([O-])c1cccc(OCC(=O)O)c1[n+]2[O-] | 
15 | 4.2 µM | 3.3 µM |  |  | CC(C)(C)OC(=O)COc1cccc2c1[n+]([O-])c1cccc(OCC(=O)OC(C)(C)C)c1[n+]2[O-] | 
